Screening results: PubChem BioAssay, several laboratories
Most compounds without a hit are left out; they make up all but 0.97% or so of the library.
Mdm2 ligase inh = blocks human Mdm2 ubiquitin ligase activity | actives 0.11% (n = 210,000) | Q00987 | AID 1230 | signal enhancement, % at 5 µM | cell-based MDM2 ubiquitination luciferase reporter, 2 h; 0 = plate control, 100 = twice control, blank-subtracted;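 active = signal enhancement of 30% or more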;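 also: luminescence tracks abundance of the self-degrading MDM2-luciferase fusion protein; higher signal means inhibition of MDM2 E3 ligase activity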
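Buffer or medium: Cells held in DMEM | Assay system: Stable mammalian line carrying autodegrading MDM2–luciferase fusion reporter | Quantity: 2000 cells/well | Times: 4 h settle plus 2 h compound, 37 °C | Doses: One concentration, 5 µM, with 0.2% DMSO | Technique: Luminescence with SteadyLite reagent, 15 min at room temperature | Benchmarks: Plate controls and plate blanks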
Dynein transport = dynein cargo transport inhibition; 3617.4 mouse cells, GR-EGFP nuclear translocation imaging; test concentration mostly 20 µM; stimulated with dexamethasone, 1 µM; hits give low values; z-score, hits read low; actives 0.47% (n = 220,000);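 active = plate z-score of nuclear minus cytoplasmic receptor signal below a set negative limit, without overly bright fluorescence or cell loss, cut at about -3.5 in these data, passing the limit was not always enough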;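 also: z-score of nuclear minus cytoplasmic ring GR-EGFP intensity difference per well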
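Medium: Induction medium lacking tetracycline, stripped serum | Probe or stimulus: 1.0 µM final dexamethasone stimulus | Schedule: 48 h induction, then 1 h compound, then 30 min agonist, 37 °C | Signal: Automated 10x imaging of fixed Hoechst-stained cells | Evaluation: Per-cell GR-EGFP intensity, nucleus versus surrounding cytoplasmic ring, well-averaged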
zVAD death inh = blocks zVAD induced death of L929 cells; actives 0.38% (n = 220,000); L929 zVAD necroptosis rescue, ATP luminescence, 24 h; with zVAD 60 µM; AID 1377; viability rescue, % at 10 µM;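 active = activation, scaled between plate controls, above about 75%, limit read from the data; inactive = activation under that limit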;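 also: 0% = zVAD with DMSO and 100% = DMSO alone without zVAD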
Beta2AR agonist = activates human beta-2 adrenergic receptor causing internalization; P07550; Am2.2-beta2AR cells, FAP receptor internalization, flow cytometry; response, % (no concentration beside the values); actives 0.43% (n = 340,000); AID 504454;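 active = response above a set limit, near 3 SD of response in nonfluorescent compounds, cut at about 42% in these data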
Target sequence (P07550 whole entry, looked up): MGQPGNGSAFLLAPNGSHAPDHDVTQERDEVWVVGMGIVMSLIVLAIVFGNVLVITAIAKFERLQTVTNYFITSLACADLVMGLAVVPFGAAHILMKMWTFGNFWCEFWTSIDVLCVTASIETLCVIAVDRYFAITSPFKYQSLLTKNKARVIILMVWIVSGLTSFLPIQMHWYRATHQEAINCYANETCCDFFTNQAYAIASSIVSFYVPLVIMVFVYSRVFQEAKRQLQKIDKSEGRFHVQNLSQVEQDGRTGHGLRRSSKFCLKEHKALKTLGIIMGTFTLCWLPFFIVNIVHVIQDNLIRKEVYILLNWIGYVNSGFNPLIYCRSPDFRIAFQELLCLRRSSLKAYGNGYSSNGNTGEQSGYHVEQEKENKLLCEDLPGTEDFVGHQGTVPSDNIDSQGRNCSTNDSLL
TNF necrop inh = inhibitors of TNF-alpha induced necroptosis in Jurkat FADD-/- cells; Jurkat FADD-/- TNF necroptosis rescue, ATP luminescence, 24 h; 0 = TNF only, 100 = no-TNF cells; activation (protection from cell death), % at 10 µM; actives 0.068% (n = 220,000);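 active = activation, meaning protection from cell death, of at least 50% relative to plate controls; inactive = activation below 50%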;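 also: necroptosis triggered by 40 ng/mL TNF-alpha added together with compound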
An asterisk follows results filed as active; . = no result shown.

SMILES	Mdm2 ligase inh	Dynein transport	zVAD death inh	Beta2AR agonist	TNF necrop inh
CC(=O)OC(C(=O)NC1CCCCC1)c1ccc(C)cc1 (stereo unspecified)	-13.1	-0.547	-0.1	2.6	29.4
COc1ccc2sc(N(CCCN(C)C)C(=O)c3ccc(S(=O)(=O)N4CCCc5ccccc54)cc3)nc2c1	.	.	.	53.0*	.
CCCc1nc2c(=O)n(C)c(=O)nc-2n(C)n1	2.8	-0.889	7.7	80.0*	-13.9
CC#CCC(CC#CC)c1nc2ccccc2c(=O)n1N	4.8	0.178	-0.7	-0.5	0.6
CN1CCN(c2ccc(S(=O)(=O)N3CCOCC3)cc2NC(=O)C2CCCCC2)CC1	.	.	.	-5.2	.
Cc1ccc(F)cc1NC(=O)CSc1n[nH]c(N)n1	.	.	.	16.3	.
Cc1ccc(-c2nnc(NCc3nc4ccccc4[nH]3)c3ccccc23)cc1S(=O)(=O)N1CCOCC1	-1.1	0.12	-0.2	31.5	2.4
COc1cc(/C=C2/C(=O)NN(c3ccc(Cl)cc3)C2=O)ccc1OC(=O)c1ccco1	-7.3	-0.272	-0.2	9.9	1.3
Cc1ccccc1C(=O)OC(C)CN1CCN(C)CC1 (stereo unspecified)	-7.3	-0.527	-1.2	1.6	0.9
Cc1ccc(Cn2ncc3c(N4CCN(Cc5ccc(Cl)cc5)CC4)ncnc32)cc1	-12.5	-0.219	-0.2	5.0	-7.9
CCOc1ccc2[nH]c(C(=O)N/N=C/c3ccc(OC)cc3)cc2c1	.	.	.	51.8*	.
c1ccc(CSc2nnc(-c3ccco3)o2)cc1	-18.4	-0.327	-0.7	-9.1	52.1*
O=C(Nc1ccc(N2CCN(C(=O)c3ccco3)CC2)cc1)c1cccnc1Cl	0.7	0.327	19.2	1.1	1.1
O=C(C#Cc1ccccc1)c1ccc([N+](=O)[O-])cc1	1.0	-1.79	0.4	68.8*	-12.3
C=C1C(=O)c2sccc2C(c2ccc(OC)c(OC)c2)C1COC(C)=O (stereo unspecified)	.	.	.	102.3*	.
Cn1c(=O)c2c(nc(NC3CCCC3)n2C)n(C)c1=O	.	.	.	1.8	.
CC(=O)c1cc2c(cc1NC(=O)c1cc3nc(C(C)C)cc(C(F)(F)F)n3n1)OCO2	-13.1	1.2	-0.4	-5.2	-1.9
O=CC1=C(c2ccccc2)Oc2ccccc2O1	.	.	.	66.6*	.
O=C(Nc1ccc(Br)cc1)c1cccc(OC(=S)N2CCOCC2)c1	.	.	.	76.9*	.
Cc1ccc(C2SCCN2C(=O)c2ccc([N+](=O)[O-])cc2)cc1 (stereo unspecified)	-2.8	0.374	0.8	0.1	51.1*
COC(=O)C1=C(C(=O)OC)[C@@H]2N(C)c3ccc(OC)cc3[C@@]23C[C@@H](C(=O)OC)N=C3N1	35.8*	-0.126	1.1	2.6	0.7
CCN(CC)CCNC(=O)C1CCN(S(=O)(=O)N2CCCCC2)CC1	-0.3	0.172	1.1	7.2	-0.1
O=C1/C(=C/c2cccnc2)CCC/C1=C\c1cccnc1	36.0*	-0.23	-0.8	.	31.2
Brc1nc(Br)n(Cc2ccccc2)n1	1.8	0.506	7.0	-10.4	43.3
CCc1ccc(/C=C2/SC(=S)N(CCC(=O)Nc3cccc(C(=O)O)c3)C2=O)cc1	.	.	.	11.4	.
SMILES	Mdm2 ligase inh	Dynein transport	zVAD death inh	Beta2AR agonist	TNF necrop inh
CCSc1ccccc1C(=O)n1nnc2ccccc21	-9.3	-4*	-0.2	12.1	-7.4
CCCC(=O)Nc1ccccc1NC(=O)CN(C)S(=O)(=O)c1ccc(C)cc1	-11.1	-0.11	0.7	-0.4	-1.5
CCOC(=O)c1sc(=NC(=O)c2cccs2)n(C)c1C	-19.4	-0.859	0.7	3.1	3.9
Nc1nnc(SC2CC(=O)N(c3ccccc3)C2=O)s1 (stereo unspecified)	-7.0	-0.342	0.1	-7.1	-0.5
COc1ccc(-c2cc3ccccc3oc2=O)cc1NC(=S)NC(=O)c1ccc2c(c1)OCCO2	-3.3	1.31	-0.1	42.5*	0.4
CCOc1ccccc1/C=C/C(=O)N1CCN(C(=O)c2ccco2)CC1	.	.	.	84.2*	.
COC(=O)c1cc2c(C)nn(-c3ccccc3)c2s1	-10.1	1.32	-0.1	1.3	-3.0
CC(C)(C)C(=O)/C(=C\c1ccc([N+](=O)[O-])cc1)n1cncn1	-20.7	-5.12*	25.9	.	-13.8
O=[N+]([O-])c1ccc(Nc2ccc(Cl)cc2)nc1	-3.8	0.153	55.9	9.2	81.1*
Nc1c(Cl)ncnc1N/N=C/c1ccc2ccccc2n1	41.2*	0.298	36.1	12.8	-6.7
O=C(NC1CCCCC1)C(c1cccnc1)N(C(=O)c1ccc(Cl)nc1)C1CCCCC1 (stereo unspecified)	45.9*	-0.324	0.5	0.3	0.4
COc1ccc(C(=O)/C=C2/C(=O)Nc3ccccc32)cc1	.	.	.	45.3*	.
CCN1CCN(CCNC(=O)c2ccc(/C=C3\Sc4ccccc4N(Cc4ccccc4F)C3=O)cc2)CC1	-9.2	0.224	7.4	55.4*	-5.8
Cc1c(Cl)sn(-c2ccc(Cl)cc2)c1=O	-14.2	-4.56*	12.7	48.8*	-14.6
CCn1cc(/C=C/C(=O)Nc2c(C)nn(Cc3ccccc3C)c2C)cn1	0.3	-0.727	1.6	-22.4	0.9
O=c1oc2c(CN3CCN(CCO)CC3)c(O)ccc2cc1-c1ccccn1	.	-0.0772	0.3	42.5*	0.5
COc1ccc2c(c1)O[C@H](c1ccc3c(c1)OCO3)[C@@H](O)C2=O	.	0.593	79.4*	-3.2	2.1
COc1ccc(NC(=O)Nc2cc(C)cc(C)c2)cn1	-8.8	-0.146	4.6	8.0	4.4
NNc1nc2sc3c(c2c(=O)n1Cc1ccccc1)CCC3	-8.0	-0.729	2.8	-3.1	89.6*
CCC(=O)Nc1cc(-c2cc3ccccc3oc2=O)ccc1OC	-20.7	-0.27	1.4	-33.6	-0.4
COc1cc(/C=N/O)ccc1OCc1ccc(C(=O)O)cc1	-6.5	-1.26	2.2	-0.3	-0.1
C=C(C)CSc1nnc2n(Cc3ccccc3)c(=O)c3c4c(sc3n12)CCC4	-5.2	0.879	2.4	-3.8	50.8*
O=C(Nc1nc(-c2ccccn2)cs1)c1ccc(Br)s1	44.9*	-0.613	4.8	7.6	-16.2
CC(C)[C@H](NC(=O)c1ccc(Cl)c([N+](=O)[O-])c1)C(=O)NCc1ccc(F)cc1	-11.3	0.188	-0.8	3.7	0.2
COC(=O)c1ccc(C2NC(=S)N(c3ccccc3)C(C)=C2C(=O)Nc2ccccc2OC)cc1 (stereo unspecified)	-6.5	1.76	-0.7	46.5*	-1.3
CCC(=O)N1Cc2ccccc2-c2ccccc2C1=O	-20.1	0.169	0.9	.	-1.3
Cc1cc(C)n2c(=O)c3ccc(Cl)cc3nc2c1C#N	-6.1	0.497	2.0	-7.7	-0.6
O=C(Nc1cccc2ccccc12)N1CCN(c2ccccc2)CC1	-6.4	0.00573	0.2	0.1	0.2
Cc1nn(Cc2ccccc2)c(N)c1C#N	-22.3	-0.0661	1.4	4.1	54.1*
